Columns and labels:
Cricetinae gen. sp. [1] = assay: Cultures with mild degree of squamous metaplasia at a conc of 10e-8 M; type: functional, Cricetulus griseus
Procedure, shortened: (§1)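 Tracheas from 29-31-day-old hamsters fed a vitamin A free diet; cultured in serum-free CMRL 1066 (insulin 1.0 μg/mL, hydrocortisone hemisuccinate 0.1 μg/mL, glutamine 2 mM, Garamycin 50 μg/mL), 50% O2/45% N2/5% CO2, rocked, 36 °C. Retinoid-free 3 days, then retinoid in DMSO (final 0.1%) for 7 days; medium and gas changed three times. Formalin-fixed day 10; squamous metaplasia graded: mild 2-10%, marked 10-40%, severe >40%.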

Cricetinae gen. sp. [2] = assay: Cultures with mild degree of squamous metaplasia at a conc of 10e-9 M; type: functional, Cricetulus griseus; procedure, shortened: as §1
Cricetinae gen. sp. [3] = assay: Cultures with marked degree of squamous metaplasia at a conc of 10e-10 M; type: functional, Cricetulus griseus; procedure, shortened: as §1
Cricetinae gen. sp. [4] = assay: Reversal of keratinization in vitamin A deficient hamster trachea culture at a conc of 10e-8 M; type: functional, Cricetulus griseus; settings: read-out: ED50 (the source's name)
Procedure, shortened: (§2)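 Tracheas from 29-31-day-old hamsters kept on a vitamin A free diet, cultured in serum-free CMRL 1066 (insulin 1.0 μg/mL, hydrocortisone hemisuccinate 0.1 μg/mL, glutamine 2 mM, Garamycin 50 μg/mL), 50% O2/45% N2/5% CO2, rocked at 36 °C. Retinoid-free for 3 days, then retinoid in DMSO (0.1% final) for 7 days. Fixed in formalin; squamous metaplasia graded mild 2-10%, marked 10-40%, severe >40%.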

Cricetinae gen. sp. [5] = assay: Cultures with mild degree of squamous metaplasia at a conc of 10e-11 M; type: functional, Cricetulus griseus; procedure, shortened: as §1
Cricetinae gen. sp. [6] = assay: Cultures with minimal degree of squamous metaplasia at a conc of 10e-10 M; type: functional, Cricetulus griseus; procedure, shortened: as §1
Cricetinae gen. sp. [7] = assay: Cultures with marked degree of squamous metaplasia at a conc of 10e-8 M; type: functional, Cricetulus griseus; procedure, shortened: as §1
Cricetinae gen. sp. [8] = assay: Cultures with minimal degree of squamous metaplasia at a conc of 10e-8 M; type: functional, Cricetulus griseus; procedure, shortened: as §1
Cricetinae gen. sp. [9] = assay: Cultures with severe degree of squamous metaplasia at a conc of 10e-9 M; type: functional, Cricetulus griseus; procedure, shortened: as §1
Cricetinae gen. sp. [10] = assay: Cultures with minimal degree of squamous metaplasia at a conc of 10e-9 M; type: functional, Cricetulus griseus; procedure, shortened: as §1
Cricetinae gen. sp. [11] = assay: Cultures with marked degree of squamous metaplasia at a conc of 10e-9 M; type: functional, Cricetulus griseus; procedure, shortened: as §1
Cricetinae gen. sp. [12] = assay: Cultures with mild degree of squamous metaplasia at a conc of 10e-10 M; type: functional, Cricetulus griseus; procedure, shortened: as §1
Cricetinae gen. sp. [13] = assay: Cultures with severe degree of squamous metaplasia at a conc of 10e-8 M; type: functional, Cricetulus griseus; procedure, shortened: as §1
Cricetinae gen. sp. [14] = assay: Cultures with marked degree of squamous metaplasia at a conc of 10e-11 M; type: functional; procedure, shortened: as §1
Cricetinae gen. sp. [15] = assay: Cultures with severe degree of squamous metaplasia at a conc of 10e-11 M; type: functional, Cricetulus griseus; procedure, shortened: as §1
Cricetinae gen. sp. [16] = assay: Cultures with no evidence of squamous metaplasia at a conc of 10e-8 M; type: functional, Cricetulus griseus; procedure, shortened: as §1
Cricetinae gen. sp. [17] = assay: Cultures with no evidence of squamous metaplasia at a conc of 10e-10 M; type: functional, Cricetulus griseus; procedure, shortened: as §1
Cricetinae gen. sp. [18] = assay: Cultures with severe degree of squamous metaplasia at a conc of 10e-10 M; type: functional, Cricetulus griseus; procedure, shortened: as §1
Cricetinae gen. sp. [19] = assay: Cultures with minimal degree of squamous metaplasia at a conc of 10e-11 M; type: functional, Cricetulus griseus; procedure, shortened: as §1
Cricetinae gen. sp. [20] = assay: Cultures with no evidence of squamous metaplasia at a conc of 10e-9 M; type: functional, Cricetulus griseus; procedure, shortened: as §1
Cricetinae gen. sp. [21] = assay: Cultures with no evidence of squamous metaplasia at a conc of 10e-11 M; type: functional, Cricetulus griseus; procedure, shortened: as §1
Cricetinae gen. sp. [22] = assay: Reversal of keratinization in vitamin A deficient hamster trachea culture; type: functional, Cricetulus griseus; settings: read-out: ED50 (the source's name); procedure, shortened: as §2

SMILES | Culture (Cricetinae gen. sp. [1]) | Culture (Cricetinae gen. sp. [2]) | Culture (Cricetinae gen. sp. [3]) | EC50 (Cricetinae gen. sp. [4]) | Culture (Cricetinae gen. sp. [6]) | Culture (Cricetinae gen. sp. [7]) | Culture (Cricetinae gen. sp. [8]) | Culture (Cricetinae gen. sp. [9]) | Culture (Cricetinae gen. sp. [10]) | Culture (Cricetinae gen. sp. [11]) | Culture (Cricetinae gen. sp. [12]) | Culture (Cricetinae gen. sp. [13]) | Culture (Cricetinae gen. sp. [16]) | Culture (Cricetinae gen. sp. [17]) | Culture (Cricetinae gen. sp. [18]) | Culture (Cricetinae gen. sp. [20]) | EC50 (Cricetinae gen. sp. [22]) | other results
CC1=C(/C=C/C(C)=C/C=C/C(C)=C\C(=O)NC(C)C(=O)O)C(C)(C)CCC1 (stereo not drawn) | 0% | 13% | 36% | 0.7 nM | 0% | 0% | 0% | 0% | 0% | 40% | 21% | 0% | 100% | 36% | 7% | 47% | – | Culture (Cricetinae gen. sp. [5]): 0%; Culture (Cricetinae gen. sp. [14]): 71%; Culture (Cricetinae gen. sp. [15]): 15%; Culture (Cricetinae gen. sp. [19]): 0%; Culture (Cricetinae gen. sp. [21]): 14%
CC1=C(/C=C/C(C)=C/C=C/C(C)=C/C(=O)NC(CCC(=O)O)C(=O)O)C(C)(C)CCC1 (stereo not drawn) | 12% | 50% | 43% | > 10 nM | 14% | 50% | 0% | 0% | 0% | 25% | 29% | 0% | 38% | 14% | 0% | 25% | – | –
CC1=C(/C=C/C(C)=C/C=C/C(C)=C\C(=O)NC(CC(C)C)C(=O)O)C(C)(C)CCC1 (stereo not drawn) | 14% | 29% | 57% | 0.5 nM | 0% | 14% | 0% | 0% | 0% | 14% | 14% | 0% | 72% | 29% | 0% | 57% | – | Culture (Cricetinae gen. sp. [5]): 0%; Culture (Cricetinae gen. sp. [14]): 50%; Culture (Cricetinae gen. sp. [15]): 17%; Culture (Cricetinae gen. sp. [19]): 0%; Culture (Cricetinae gen. sp. [21]): 33%
CC1=C(/C=C/C(C)=C/C=C/C(C)=C/C(=O)NCCO)C(C)(C)CCC1 | – | – | – | – | – | – | – | – | – | – | – | – | – | – | – | – | 0.1 nM | –
CC1=C(/C=C/C(C)=C/C=C/C(C)=C/C(=O)NC(Cc2ccc(O)cc2)C(=O)O)C(C)(C)CCC1 (stereo not drawn) | 0% | 12% | 58% | 3 nM | 0% | 25% | 0% | 0% | 0% | 50% | 14% | 0% | 75% | 14% | 14% | 38% | – | –
CC1=C(/C=C/C(C)=C/C=C/C(C)=C/C(=O)Nc2ccc(O)cc2)C(C)(C)CCC1 [FENRETINIDE] | – | – | – | – | – | – | – | – | – | – | – | – | – | – | – | – | 0.3 nM | –
CC1=C(/C=C/C(C)=C/C=C/C(C)=C\C(=O)O)C(C)(C)CCC1 [ISOTRETINOIN] | – | – | – | – | – | – | – | – | – | – | – | – | – | – | – | – | 0.03 nM | –
CC1=C(/C=C/C(C)=C/C=C/C(C)=C/C(=O)O)C(C)(C)CCC1 [TRETINOIN] | – | – | – | – | – | – | – | – | – | – | – | – | – | – | – | – | 0.03 nM | –

Reference: ChEMBL document CHEMBL1123950, “N-(Retinoyl)amino acids. Synthesis and chemopreventive activity in vitro” (1988)
